Measurements published in paper PMC10809365 (ACS Omega, 2024).
pIC50, pKi: −log10 of the molar value. Entries after “also recorded” stand apart in the source; their conditions may differ.

Tests used:
[1] = biological target: T1, AbDapE (Acinetobacter baumannii, UniProt A3M8H2); assay: DapE ninhydrin enzyme inhibition assay, AbDapE; type: biochemical; conditions: for Inhibition of AbDapE (in words): tested at 100 μM; for Mode of inhibition of AbDapE: kinetic assays, modified ninhydrin assay
Method in brief: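 Purified His-tag-cleaved AbDapE at 8 nM final in 50 mM HEPES pH 7.5, 30 °C. Test compound (DMSO, 5% final) is preincubated with enzyme for 10 min before 2 mM N6-methyl-L,L-SDAP. After 10 min, heat to 100 °C for 1 min, chill, add 2% ninhydrin, 80 °C for 15 min, then read A570.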

[2] = biological target: T2, HiDapE (Haemophilus influenzae, UniProt P44514); assay: Thermal shift assay, HiDapE; type: binding; conditions: for Effect on stability (Tm) of HiDapE, in words: thermal shift assays
T2 sequence (P44514 1-377): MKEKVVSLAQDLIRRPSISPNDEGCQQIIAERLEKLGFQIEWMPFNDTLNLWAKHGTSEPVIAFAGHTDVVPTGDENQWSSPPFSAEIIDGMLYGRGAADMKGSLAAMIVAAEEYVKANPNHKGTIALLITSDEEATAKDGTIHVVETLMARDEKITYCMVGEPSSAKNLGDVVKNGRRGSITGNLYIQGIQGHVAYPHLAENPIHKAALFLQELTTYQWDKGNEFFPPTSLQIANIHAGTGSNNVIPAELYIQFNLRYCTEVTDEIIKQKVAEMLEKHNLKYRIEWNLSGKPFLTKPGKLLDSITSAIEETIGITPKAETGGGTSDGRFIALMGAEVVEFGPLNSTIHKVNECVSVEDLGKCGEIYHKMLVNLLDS

[3] = biological target: T1, AbDapE; assay: Thermal shift assay, AbDapE native; type: binding; conditions: for Tm1 AbDapE / Tm2 AbDapE: 16 μM AbDapE + 10× dye
Method in brief: (§1)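 SYPRO Orange thermal melt at 10× dye in 50 mM HEPES pH 7.5, 10 µL triplicates. Protein is 16 µM for native AbDapE and 6 µM for SeMet AbDapE, with DMSO kept below 5%. Tm comes from the negative first derivative of the melting curves, further differentiated to the third derivative. Ki is calculated from Tm plotted against log[test compound] using a derived van't Hoff equation.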

[4] = biological target: AbDapE-SeMet (Acinetobacter baumannii, UniProt A3M8H2); assay: Thermal shift assay, AbDapE-SeMet; type: binding; conditions: 6 μM AbDapE-SeMet + 10× dye
Method in brief: as §1

[5] = biological target: T2, HiDapE; conditions: read-out: HiDapE IC50 (sulfate); previously published enzyme inhibition; cited from earlier work
[6] = tested on: DapE; conditions: DapE from E. faecium and E. coli studied; cited from earlier work
[7] = 0.005 μM captopril, 200 nM HiDapE + 10× dye
[8] = 0.05 μM captopril, 200 nM HiDapE + 10× dye
[9] = 0.1 μM captopril, 200 nM HiDapE + 10× dye
[10] = 0.5 μM captopril, 200 nM HiDapE + 10× dye
[11] = 0.8 μM captopril, 200 nM HiDapE + 10× dye
[12] = 1 μM captopril, 200 nM HiDapE + 10× dye
[13] = 3 μM captopril, 200 nM HiDapE + 10× dye
[14] = 5 μM captopril, 200 nM HiDapE + 10× dye
[15] = 10 μM captopril, 200 nM HiDapE + 10× dye
[16] = 0.001 mM Li2SO4, 200 nM HiDapE + 10× dye
[17] = 0.005 mM Li2SO4, 200 nM HiDapE + 10× dye
[18] = 0.1 mM Li2SO4, 200 nM HiDapE + 10× dye
[19] = 0.5 mM Li2SO4, 200 nM HiDapE + 10× dye
[20] = 1 mM Li2SO4, 200 nM HiDapE + 10× dye
[21] = 5 mM Li2SO4, 200 nM HiDapE + 10× dye
[22] = 10 mM Li2SO4, 200 nM HiDapE + 10× dye
[23] = 30 mM Li2SO4, 200 nM HiDapE + 10× dye
[24] = 50 mM Li2SO4, 200 nM HiDapE + 10× dye
[25] = 60 mM Li2SO4, 200 nM HiDapE + 10× dye
[26] = 70 mM Li2SO4, 200 nM HiDapE + 10× dye

Sequence of AbDapE-SeMet (A3M8H2 whole entry): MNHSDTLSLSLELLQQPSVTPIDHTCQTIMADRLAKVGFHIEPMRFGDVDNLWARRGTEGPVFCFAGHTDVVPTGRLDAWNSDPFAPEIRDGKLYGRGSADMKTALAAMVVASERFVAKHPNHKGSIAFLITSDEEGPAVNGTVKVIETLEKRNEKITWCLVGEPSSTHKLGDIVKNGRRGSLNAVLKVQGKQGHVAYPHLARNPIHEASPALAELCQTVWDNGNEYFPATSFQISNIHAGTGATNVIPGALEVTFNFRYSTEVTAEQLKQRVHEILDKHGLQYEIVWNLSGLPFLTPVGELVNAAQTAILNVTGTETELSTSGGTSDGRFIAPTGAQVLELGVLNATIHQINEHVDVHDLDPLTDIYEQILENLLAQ
T1 sequence (A3M8H2 whole entry): as above

CC(=O)N1CCc2cc(Cl)c(S(=O)(=O)NCCC(C)C)cc21 [1-acetyl-5-chloro-N-isopentylindoline-6-sulfonamide]
Inhibition of AbDapE (in words) [1]: did not inhibit AbDapE significantly
Inhibition of AbDapE (in words) ([1]; listed as indoline sulfonamide): not significantly inhibited; also recorded: did not measurably inhibit

C[C@H](CS)C(=O)N1CCC[C@H]1C(=O)O [Captopril]
pIC50 ([1]; AbDapE IC50, ninhydrin assay, 8 nM enzyme, 2 mM N^6-methyl-L,L-SDAP): 5.92
Mode of inhibition of AbDapE [1]: competitive inhibitors
Tm1 HiDapE [2, 7]: 51.5 ± 0.1 °C
Tm2 HiDapE [2, 7]: 78.2 ± 0.1 °C
Tm1 HiDapE [2, 8]: 50.2 ± 0.6 °C
Tm2 HiDapE [2, 8]: 78.6 ± 0.1 °C
Tm1 HiDapE [2, 9]: 50.0 ± 0.8 °C
Tm2 HiDapE [2, 9]: 78.1 ± 0.1 °C
Tm1 HiDapE [2, 10]: 50.5 ± 0.1 °C
Tm2 HiDapE [2, 10]: 78.3 ± 0.1 °C
Tm1 HiDapE [2, 11]: 50.3 ± 0.5 °C
Tm2 HiDapE [2, 11]: 77.9 ± 0.1 °C
Tm1 HiDapE [2, 12]: 51.2 ± 0.2 °C
Tm2 HiDapE [2, 12]: 77.8 ± 0.1 °C
Tm1 HiDapE [2, 13]: 52.2 ± 0.1 °C
Tm2 HiDapE [2, 13]: 78.0 ± 0.1 °C
Tm1 HiDapE [2, 14]: 53.2 ± 0.2 °C
Tm2 HiDapE [2, 14]: 77.8 ± 0.1 °C
Tm1 HiDapE [2, 15]: 52.9 ± 0.6 °C
Tm2 HiDapE [2, 15]: 77.9 ± 0.1 °C
Effect on stability (Tm) of HiDapE, in words [2]: stabilize HiDapE
Tm1 AbDapE ([3]; 0.005 μM captopril): 41.9 ± 0.1 °C
Tm2 AbDapE ([3]; 0.005 μM captopril): 62.9 ± 0.1 °C
Tm1 AbDapE ([3]; 0.05 μM captopril): 41.9 ± 0.2 °C
Tm2 AbDapE ([3]; 0.05 μM captopril): 63.3 ± 0.7 °C
Tm1 AbDapE ([3]; 0.1 μM captopril): 41.9 ± 0.1 °C
Tm2 AbDapE ([3]; 0.1 μM captopril): 62.6 ± 0.3 °C
Tm1 AbDapE ([3]; 0.5 μM captopril): 41.9 ± 0.2 °C
Tm2 AbDapE ([3]; 0.5 μM captopril): 63.1 ± 0.4 °C
Tm1 AbDapE ([3]; 0.8 μM captopril): 41.9 ± 0.1 °C
Tm2 AbDapE ([3]; 0.8 μM captopril): 62.3 ± 0.1 °C
Tm1 AbDapE ([3]; 1 μM captopril): 41.7 ± 0.1 °C
Tm2 AbDapE ([3]; 1 μM captopril): 63.4 ± 1.0 °C
Tm1 AbDapE ([3]; 3 μM captopril): 41.7 ± 0.2 °C
Tm2 AbDapE ([3]; 3 μM captopril): 65.1 ± 0.3 °C
Tm1 AbDapE ([3]; 5 μM captopril): 41.4 ± 0.1 °C
Tm2 AbDapE ([3]; 5 μM captopril): 64.1 ± 0.2 °C
Tm1 AbDapE ([3]; 10 μM captopril): 41.1 ± 0.1 °C
Tm2 AbDapE ([3]; 10 μM captopril): 66.6 ± 0.2 °C
Tm1 AbDapE ([3]; 15 μM captopril): 42.0 ± 0.1 °C
Tm2 AbDapE ([3]; 15 μM captopril): 65.5 ± 0.4 °C
Effect on stability of AbDapE, in words ([3]; thermal shift assays): increases the stability
Tm AbDapE-SeMet ([4]; 0.005 μM captopril): 65.3 ± 0.2 °C
Tm AbDapE-SeMet ([4]; 0.05 μM captopril): 65.5 ± 0.1 °C
Tm AbDapE-SeMet ([4]; 0.1 μM captopril): 65.3 ± 0.2 °C
Tm AbDapE-SeMet ([4]; 0.5 μM captopril): 65.1 ± 0.1 °C
Tm AbDapE-SeMet ([4]; 0.8 μM captopril): 66.1 ± 0.1 °C
Tm AbDapE-SeMet ([4]; 1 μM captopril): 65.7 ± 0.1 °C
Tm AbDapE-SeMet ([4]; 3 μM captopril): 66.4 ± 0.3 °C
Tm AbDapE-SeMet ([4]; 5 μM captopril): 67.2 ± 0.2 °C
Tm AbDapE-SeMet ([4]; 10 μM captopril): 68.5 ± 0.1 °C

O=S(=O)([O-])[O-].[Li+].[Li+] [Lithium sulfate]
Mode of inhibition of AbDapE [1]: competitive inhibitors
Tm1 HiDapE [2, 16]: 51.7 ± 0.3 °C
Tm2 HiDapE [2, 16]: 75.6 ± 0.3 °C
Tm1 HiDapE [2, 17]: 51.4 ± 0.2 °C
Tm2 HiDapE [2, 17]: 76.2 ± 0.5 °C
Tm1 HiDapE [2, 18]: 52.7 ± 0.4 °C
Tm2 HiDapE [2, 18]: 76.1 ± 0.6 °C
Tm1 HiDapE [2, 19]: 51.2 ± 0.7 °C
Tm2 HiDapE [2, 19]: 78.3 ± 0.1 °C
Tm1 HiDapE [2, 20]: 50.7 ± 0.2 °C
Tm2 HiDapE [2, 20]: 77.8 ± 0.1 °C
Tm1 HiDapE [2, 21]: 51.2 ± 0.6 °C
Tm2 HiDapE [2, 21]: 77.7 ± 0.1 °C
Tm1 HiDapE [2, 22]: 51.2 ± 0.6 °C
Tm2 HiDapE [2, 22]: 77.4 ± 0.1 °C
Tm1 HiDapE [2, 23]: 52.6 ± 0.5 °C
Tm2 HiDapE [2, 23]: 74.6 ± 0.3 °C
Tm1 HiDapE [2, 24]: 53.3 ± 0.5 °C
Tm2 HiDapE [2, 24]: 75.9 ± 0.1 °C
Tm1 HiDapE [2, 25]: 53.3 ± 0.3 °C
Tm2 HiDapE [2, 25]: 73.8 ± 0.1 °C
Tm1 HiDapE [2, 26]: 54.4 ± 0.5 °C
Tm2 HiDapE [2, 26]: 76.6 ± 0.1 °C
pKi ([2]; read-out: Ki (HiDapE, thermal shift), Tm vs log [concentration], derived Van't Hoff equation, 200 nM HiDapE + 10× dye): 1.74
Effect on stability (Tm) of HiDapE, in words [2]: stabilize HiDapE
Tm1 AbDapE ([3]; 0.001 mM Li2SO4): 41.4 ± 0.1 °C
Tm2 AbDapE ([3]; 0.001 mM Li2SO4): 63.1 ± 0.1 °C
Tm1 AbDapE ([3]; 0.005 mM Li2SO4): 41.8 ± 0.2 °C
Tm2 AbDapE ([3]; 0.005 mM Li2SO4): 62.8 ± 0.2 °C
Tm1 AbDapE ([3]; 0.1 mM Li2SO4): 41.6 ± 0.1 °C
Tm2 AbDapE ([3]; 0.1 mM Li2SO4): 62.2 ± 0.1 °C
Tm1 AbDapE ([3]; 0.5 mM Li2SO4): 41.7 ± 0.1 °C
Tm2 AbDapE ([3]; 0.5 mM Li2SO4): 63.1 ± 0.1 °C
Tm1 AbDapE ([3]; 1 mM Li2SO4): 41.3 ± 0.1 °C
Tm2 AbDapE ([3]; 1 mM Li2SO4): 63.0 ± 0.1 °C
Tm1 AbDapE ([3]; 5 mM Li2SO4): 41.6 ± 0.1 °C
Tm2 AbDapE ([3]; 5 mM Li2SO4): 61.5 ± 0.2 °C
Tm1 AbDapE ([3]; 10 mM Li2SO4): 41.5 ± 0.1 °C
Tm2 AbDapE ([3]; 10 mM Li2SO4): 60.4 ± 0.1 °C
Tm1 AbDapE ([3]; 30 mM Li2SO4): 42.2 ± 0.2 °C
Tm2 AbDapE ([3]; 30 mM Li2SO4): 59.1 ± 0.2 °C
Tm1 AbDapE ([3]; 50 mM Li2SO4): 42.1 ± 0.1 °C
Tm2 AbDapE ([3]; 50 mM Li2SO4): 58.3 ± 0.1 °C
Tm1 AbDapE ([3]; 60 mM Li2SO4): 42.4 ± 0.2 °C
Tm2 AbDapE ([3]; 60 mM Li2SO4): 57.5 ± 0.1 °C
Tm1 AbDapE ([3]; 70 mM Li2SO4): 42.4 ± 0.3 °C
Tm2 AbDapE ([3]; 70 mM Li2SO4): 56.7 ± 0.2 °C
Tm AbDapE-SeMet ([4]; 0.001 mM Li2SO4): 64.2 ± 0.7 °C
Tm AbDapE-SeMet ([4]; 0.005 mM Li2SO4): 64.1 ± 0.3 °C
Tm AbDapE-SeMet ([4]; 0.1 mM Li2SO4): 64.0 ± 0.2 °C
Tm AbDapE-SeMet ([4]; 0.5 mM Li2SO4): 64.9 ± 0.1 °C
Tm AbDapE-SeMet ([4]; 1 mM Li2SO4): 64.7 ± 0.5 °C
Tm AbDapE-SeMet ([4]; 5 mM Li2SO4): 65.2 ± 0.1 °C
Tm AbDapE-SeMet ([4]; 10 mM Li2SO4): 65.0 ± 0.3 °C
Tm AbDapE-SeMet ([4]; 50 mM Li2SO4): 63.1 ± 0.1 °C
Tm AbDapE-SeMet ([4]; 70 mM Li2SO4): 61.8 ± 0.1 °C
pIC50 [5]: 1.86

CCN(CC)C(=S)SSC(=S)N(CC)CC [disulfiram]
Effect on Tm values of DapE, in words [6]: lowering of the Tm values

Cc1ccccc1C(OCCN(C)C)c1ccccc1 (stereo not shown) [orphenadrine]
Effect on Tm values of DapE, in words [6]: lowering of the Tm values
